Experimental findings from the EternaBench riboswitch data are described below.

The test system of this series is MS2 coat protein. Briefly: apparent Kd, MS2 coat protein; higher = weaker binding; RNA-MaP array; FMN 200 µM where present. The gist of the method: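 Binding was read on Illumina sequencing-chip clusters where stalled E. coli RNA polymerase had transcribed each design. A titration of SNAP-549-labelled MS2 coat protein began at 0.7 or 1.5 nM and doubled to 3 µM, once without ligand and once with constant ligand, in 100 mM Tris-HCl pH 7.5, 80 mM KCl, 4 mM MgCl2, BSA, DTT, yeast tRNA and Tween-20. The apparent Kd is the median of filtered per-cluster binding-curve fits, based on green signal normalised to red-channel RNA signal and control-cluster median Fmax.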

The mark [1] stands for this setting: designed as: OFF switch for flavin mononucleotide, no ligand.
Where [2] appears, read: ligand present: flavin mononucleotide, designed as: OFF switch for flavin mononucleotide.
The mark [3] stands for this setting: designed as: ON switch for flavin mononucleotide, no ligand.
The mark [4] stands for this setting: ligand present: flavin mononucleotide, designed as: ON switch for flavin mononucleotide.

For orientation: apparent Kd means the concentration giving half-maximal binding under the conditions of the assay. Take “UUUUACCGAGGAUAUACAUUUUUUUUAUUAUCCUCAUUAUUACAUGAGGAUCACCCAUGUAGAAGGCGGAUUUU”: the “apparent Kd” value runs as follows: under setting [1], 52.9 nM; under setting [2], 112 nM.
“UGUGGGAGCAGAGGAUAUUACAUGAGGAUCACCCAUGUAUGAACCAAUAGCUGGAAACAGCAAUGUAAGAAGGCUGCUCCGACA”: the “apparent Kd” value is, setting by setting: under setting [1], 13 nM; under setting [2], 165 nM.
As for “ACUAAACGAGGAUAUACUAACAAACCUCAAACAUACAUCAAACAUGAGGAUCACCCAUGUAGAAGGCGUAAACU”, the “apparent Kd” value by setting is: under setting [1], 37.6 nM; under setting [2], 17.6 nM.
As to “UUACCUCAUGAGAAGGACAUGAGGAUCACCCAUGUAGGAUAUCAUGGGUCAGUGGAAUUGAAUCUUCGGAUUCAAUAACUCUAU”, the “apparent Kd” value was found to be 114 nM under setting [3] and 34.5 nM under setting [4].
In the case of “CGUGCGUAUGUGAGGAUAUGCUGGUCCUUGGAUCGGCAGAAGGCACAUGAGGAUCACCCAUGUGGUGUCGUUCU”, the “apparent Kd” value came to 172 nM under setting [1] and 23.1 nM under setting [2].
Consider “GGGUACAUGGGAGGAUAUCAUGUAGAUACAUGAGGAUCACCCAUGUCGAUGGAGACAUCGGAGAUUGAGAAGGCCCAUGUACCG”, for which the “apparent Kd” value is, setting by setting: under setting [3], 696 nM; under setting [4], 36.1 nM.
For the sequence “ACAUAAAUUCGAGGAUAUCGGUGAUAUAAUUUACGAGAAGGCGAUAAUAGUUAUAAACUUAUAGACAUGAGGAUCACCCAUGUA”, the “apparent Kd” value by setting is: under setting [3], 30.2 nM; under setting [4], 28.3 nM.
For the sequence “UGAUCCGCAUCGGCGCACAAGACAUGAGGAUCACCCAUGUACAGAAGGCGAAAAGCGAAGGCGGUCGAGGAUAUGUACCUACGG”, the “apparent Kd” value by setting is: under setting [1], 6.92 nM; under setting [2], 15.7 nM.
The corresponding values for “GGUGGACAUGAGGAUCACCCAUGUGAGGAUAUCGGCUGGUACGUGUUGGCUGGCUUCUCGAGAAGGCACAUAGU” are 64.7 nM and 75.4 nM.
Regarding “ACGAAGAAACAGAAGGGUAAAUUAGUUAAUUAUUAUUUGGUUAUGCACUACAGGAUAUGUAUAACAUGAGGAUCACCCAUGUAC”, the “apparent Kd” value worked out at 87.2 nM under setting [3] and 53.5 nM under setting [4].
As for “UUUAUUUUUACAGGAUAUCAUCUAUAUAACUCAUGCACAUGUUUACAUGAGGAUCACCCAUGUUUUGAGAAGGGUAAUGAAACA”, the “apparent Kd” value by setting is: under setting [3], 440 nM; under setting [4], 228 nM.
On to “GCUGGUCGAGGAUAUAUAUGACGUGCUUCGGCACGAAGGUCACAUGAGGAUCACCCAUGUAGAAGGCGACCAGC”, for which the “apparent Kd” value reads like this: under setting [1], 56.4 nM; under setting [2], 390 nM.
Turning to “AAGUAUAGAGGAUAUACAUAGAUACAGAUUCAUGUAGAACUACAUGAGGAUCACCCAUGUAGAAGGCUAUACUA”, the “apparent Kd” value reads like this: under setting [1], 30.2 nM; under setting [2], 159 nM.
As to “ACAUGAUAUGUAGGAUAUCACAUUAAUUGAUUCAUAUUUCAAUAUAGCAUUUGAGAAGGACAUUUACAUGAGGAUCACCCAUGU”, the “apparent Kd” value by setting is: under setting [1], 9.18 nM; under setting [2], 8.64 nM.
The like results for “UAUACACAUGAGGAUCACCCAUGUGAGGAUAUGUAAAAAAAACCGACGGUUUUUUUUUACAGAAGGCACAUAUA” were, in that order, 51.6 nM and 53.5 nM.
Turning to “AGAUAACAUGUAGGAUAUCGAGGCCUGAGGCCUCGAGAAGGACAUGAGGAUCACCCAUGUUUGCCGAGCAUGGAAUCACGCACU”, the “apparent Kd” value runs as follows: under setting [1], 18.4 nM; under setting [2], 54.6 nM.
Take “AUUAUUAUAAAUUUGGCAAGUAUCAGAAGGCGUUACAUGAGGAUCACCCAUGUUUUGUAUAGUAACGAGGAUAUGAUAUGGAAA”: the “apparent Kd” value was determined as 15.2 nM under setting [1] and 13.5 nM under setting [2].
As to “GGCUAGCCUCAAGGAUAUACGCUCUCAACAAAGAACCGACUACAUGAGGAUCACCCAUGUACCAUGUAGAAGGUGAGGUUAGCC”, the “apparent Kd” value runs as follows: under setting [3], 906 nM; under setting [4], 58.1 nM.
Consider “UUAAAUCAUGUAGGAUAUGCAUGGCGAAGCUACGCAGAAGGACAUGAGGAUCACCCAUGUUAUAGCUACCCAGUUCGGUGGCAA”, for which the “apparent Kd” value is, setting by setting: under setting [1], 96.1 nM; under setting [2], 221 nM.
As to “UCGAAGAAUGCAGGAUAUACAUGAGGAUCACCCAUGUCACGGUCGGCUUCUGUAGAAGGGCACUUACCCAGGUAAAUUGCUUGG”, the “apparent Kd” value was found to be 5.39 nM under setting [1] and 5.81 nM under setting [2].
Consider “UGUUGUAAUACAGGAUAUCUAUUAUUUUUAUUUAGAGAAGGGUAAUCACAUGAGGAUCACCCAUGUAUAUACGAGGAAGAAGAG”, for which the “apparent Kd” value by setting is: under setting [3], 186 nM; under setting [4], 182 nM.
As to “CAUGUGUAAGGAUAUGACAAUGGUAUCGAAAGAUACCAUUGUCAGAAGGUACAUGAGGAUCACCCAUGUGGAUC”, the “apparent Kd” value reads like this: under setting [1], 198 nM; under setting [2], 91 nM.
For “AAAACAUGAGGAUCACCCAUGUAAAGAACGCUUAAUAGAUCUGAGGAUAUACUAGAAUUUACGUAGUAGAAGGCAGUGGGUACA”, the “apparent Kd” value reads like this: under setting [3], 31.3 nM; under setting [4], 25.3 nM.
With “AUAUUGUGAGGAUAUGAACAUAGUAUCGAAAGAUACUAAGUUCAGAAGGCACAUGAGGAUCACCCAUGUUUCUC”, the “apparent Kd” value is 70.2 nM under setting [1] and 738 nM under setting [2].
Regarding “CCUAUGUAAGGAUAUAGCCACAUUACGAAUAAGUAGUGUGGCUAGAAGGUACAUGAGGAUCACCCAUGUAUGGG”, the “apparent Kd” value stood at 195 nM under setting [1] and 40.6 nM under setting [2].
With “GUAGAGAUUACAUGAGGAUCACCCAUGUCAGAACGGGUAAUCAGAAGGUAUUAUUAGAGAAAGGGUAAGGAUAUGAUUUUUUAU”, the “apparent Kd” value under setting [3] was determined as 735 nM and the “apparent Kd” value under setting [4] is 617 nM.
Regarding “AAUAAAUAUAAAUUUUAUUUGUCGUAGGAUAUGGGUGACAUGAGGAUCACCCAUGUUGCAGACGACCAGAAGGGCGGCGGAUAU”, the “apparent Kd” value runs as follows: under setting [3], 117 nM; under setting [4], 23.2 nM.
For “UAAAUUAACAAGAAGGCUAACAUGAGGAUCACCCAUGUUGUACAUGGAUAUAGAGGAUAUUGCUAAUAAUUAUUUAUCAUAAUU”, the “apparent Kd” value by setting is: under setting [1], 24.4 nM; under setting [2], 20.1 nM.
“UGGCUGAGUCGAGGAUAUGAUCUUCAUAUAUAUACAUGAGGAUCACCCAUGUAUAAUUACAUGGAUCAGAAGGCGACUCAGCCU”: the “apparent Kd” value under setting [3] stood at 29.4 nM and the “apparent Kd” value under setting [4] was 9.47 nM.
Take “UGCCGAUGAGGAUAUACAUUGAAUUUGAUUCAUGUAAAACUACAUGAGGAUCACCCAUGUAGAAGGCAUUGGCU”: the “apparent Kd” value under setting [1] was 16.9 nM and the “apparent Kd” value under setting [2] amounted to 30.4 nM.
Consider “UUUUUACUUGCAGGAUAUGGAGACAUGAGGAUCACCCAUGUAUGAUAAGCUAAAUUAUGCUGUGGCCAGAAGGGUAUUGUUCUU”, for which the “apparent Kd” value under setting [3] was 72 nM and the “apparent Kd” value under setting [4] amounted to 52.9 nM.
As to “ACAUGAGGAUCACCCAUGUAUUACAUGGUUAUGUUUAUUAACAGAAGGCGAAAUUACCACUUGAUCGAGGAUAUGUAUUCAAUU”, the “apparent Kd” value was found to be 73 nM under setting [1] and 59.7 nM under setting [2].
Regarding “GGGUAUAUCGGAGGAUAUCAUGUAAAUACAUGAGGAUCACCCAUGUCGAUGGAGACAUCGGAGAUUGAGAAGGCCGAUGUACCG”, the “apparent Kd” value reads like this: under setting [3], 163 nM; under setting [4], 9.34 nM.
As for “GCGCAGCUGGGUGAGGAUAUCGGUGGUAAAACAUGAGGAUCACCCAUGUCCGGAGCUCGGACUUCCGAGAAGGCACCCGGCUGCA”, the “apparent Kd” value by setting is: under setting [3], 39 nM; under setting [4], 9.8 nM.
“UUAAUAAAGUAAGGAUAUACAUGAGGAUCACUCGUAGAAGGUACUAUACAUGAGGAUCACCCAUGUUCCGGUCAGAAGACUGGA”: the “apparent Kd” value came out at 1100 nM under setting [3] and 778 nM under setting [4].
As for “CAGGUUAGAGGAUAUACGUAGGUACAGAUCUGUGUGUUUCUACAUGAGGAUCACCCAUGUAGAAGGCUAUCCUG”, the “apparent Kd” value was 25.6 nM under setting [1] and 20 nM under setting [2].
The corresponding values for “UAUCCACAUGAGGAUCACCCAUGUCAGGAUAUUAGAUCUAUAUAUACAUAUAAUUAUUUAAGAAGGGACACUAA” are 11.5 nM and 11.8 nM.
The like results for “AUAUAGUCAGGAUAUCGAAGUGUGUGUUGGUUUGUAAUUUACGAGAAGGGACAUGAGGAUCACCCAUGUAGGAA” were, in that order, 40.1 nM and 34.9 nM.
With “UUAGCAACAUGAGGAUCACCCAUGUAGGAUAUCGCUAUUGUAAUCAUGAAACAUGAUUACAAUAGCGAGAAGGACAUAUGCUUU”, the “apparent Kd” value under setting [1] was found to be 13.9 nM and the “apparent Kd” value under setting [2] was 14.9 nM.
In the case of “AAUGCGGCAGGAUAUACAUGAGGAUCACCCAUGUAGAUCAGAUAUAUGGUCGAGCCAUGUAGAAGGGCCGCAAA”, the “apparent Kd” value runs as follows: under setting [1], 30.8 nM; under setting [2], 110 nM.
“CACAAGAAAGUCGAAGGUUGAAGUAGAAGGACUACAACAUGACAUGAGGAUCACCCAUGUGCUAAGUAGGAUAUGCUUUAAUCG”: the “apparent Kd” value reads like this: under setting [1], 5.63 nM; under setting [2], 5.47 nM.
Consider “AUAUCUCAAUUAGAUCCAAUACGAACAUGAGGAUCACCCAUGUAGGAUAUGCUAGAAGUUGUGUUGCAGAAGGACAUAUACCUU”, for which the “apparent Kd” value runs as follows: under setting [1], 41.4 nM; under setting [2], 38.6 nM.
Regarding “UUUUUUUAUAAGGAUAUGGGAGUCGAUAGACACCCAGAAGGUAUAACAUGAGGAUCACCCAUGUGUCCUUUUUU”, the “apparent Kd” value came to 21.2 nM under setting [1] and 24.1 nM under setting [2].
As for “AAUAUGUUGCAGAAGGUUAUUUUUAUAACGAUCCAUGAGACAUGAGGAUCACCCAUGUAAUAGAUGAAGGAUAUGCAAUAUAUU”, the “apparent Kd” value under setting [1] amounted to 6.21 nM and the “apparent Kd” value under setting [2] was determined as 5.84 nM.
With “AUAAAUAUAGCGAUAUGAUCGAGAGAUCAUGUCGCUAAUAUUAGAAGGACAUGAGGAUCACCCAUGUAGGAUAUGGGAGUAUAA”, the “apparent Kd” value is, setting by setting: under setting [3], 107 nM; under setting [4], 55.1 nM.
For “UCAUAACAUGAGGAUCACCCAUGUCAGGAUAUGAUACUAUGUACUUCGGUACAUAGUAUCAGAAGGGACAUGCU”, the “apparent Kd” value is, setting by setting: under setting [1], 121 nM; under setting [2], 18.6 nM.
Turning to “AAAAGCUAAGGAUAUACAUGAGGAUCACCCAUGUACACCGGUACGGGUGCGAACUCCUGUAGAAGGUGGGAUAA”, the “apparent Kd” value under setting [1] is 148 nM and the “apparent Kd” value under setting [2] came out at 159 nM.
As for “GUGCGGUGAGGAUAUACGUAGGUGAAAAUCUGUGUGCUCCUACAUGAGGAUCACCCAUGUAGAAGGCAUGUCAC”, the “apparent Kd” value was 15.5 nM under setting [1] and 27.8 nM under setting [2].
